Test [1] in a line: inhibition of Brca1/Bard1 split-luciferase complementation, confirmation, counter-screen for Mdm2/MdmX interaction inhibitor project, luminescence, single concentration (AID 504668; call rule not given here). As to conditions: Brca1/Bard1 bimolecular luciferase complementation counterscreen, at 8 µM, stronger effect = higher value. Background: Counterscreens check selectivity or assay interference.
Test [2] addresses Tumor necrosis factor receptor superfamily member 10B (Homo sapiens) (UniProt O14763). The test is described as follows: caspase-8 TRAIL sensitization, hit retest, confirmation, cell-based, NB7+caspase-8, with/without TRAIL, luminescence panel (AID 651596; in the data active = activity above about 50%). To be noted: NB7 neuroblastoma + caspase-8, TRAIL sensitization, luminescence viability, with TRAIL, mean of runs, at 10 µM, stronger effect = higher value.

Experiment in test [3]: as above
To be noted: NB7 neuroblastoma + caspase-8, without TRAIL, luminescence viability, without TRAIL, mean of runs, at 10 µM.

Test [4] deals with Carboxy-terminal domain RNA polymerase II polypeptide A small phosphatase 1 (Homo sapiens) (UniProt Q9GZU7). The test is described as follows: Scp-1 binding by thermal shift, confirmation, orthogonal assay for Scp-1 inhibitor project, biophysical, differential scanning fluorimetry (AID 540329).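 Also: 0% = Tm of DMSO wells and 100% = Tm with sodium orthovanadate.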 To be noted: Recombinant SCP1, Sypro Orange thermal shift Tm; at 40 µM; stronger effect = higher value. In short, it runs like this: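 Assay system: human Scp-1 phosphatase catalytic domain, residues 76-261; input: 10 µM Scp-1 stock; medium: Tris acetate pH 5.5 buffer; dosing: one dose per compound, 10 mM stock; schedule: 20-95 °C thermal ramp; measured by: protein melting followed by Sypro Orange dye fluorescence; read-out basis: melting temperature shift relative to vanadate; control set: vanadate reference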
Carboxy-terminal domain RNA polymerase II polypeptide A small phosphatase 1 (Homo sapiens), sequence (Q9GZU7 76-261 limits assumed): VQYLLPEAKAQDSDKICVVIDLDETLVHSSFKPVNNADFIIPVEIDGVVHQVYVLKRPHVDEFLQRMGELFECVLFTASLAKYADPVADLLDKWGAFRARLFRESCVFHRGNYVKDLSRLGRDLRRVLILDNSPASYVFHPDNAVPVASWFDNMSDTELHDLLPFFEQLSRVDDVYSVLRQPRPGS
In general terms: Differential scanning fluorimetry follows unfolding on heating by fluorescence.

Test [5] concerns the target Tumor necrosis factor receptor superfamily member 10B (Homo sapiens) (UniProt O14763). The test is described as follows: TRAIL sensitizers in caspase-8 expressing neuroblastoma cells, dose response, NB7 cells plus caspase-8, luminescence, panel (AID 652002). As to conditions: NB7 neuroblastoma +caspase-8, TRAIL sensitization, luminescence viability, NB7+Caspase-8, with TRAIL, run 1; at 12.5 µM (top of the series).

Test [6] shares this target. The description is as above. To be noted: NB7 neuroblastoma +caspase-8, TRAIL sensitization, luminescence viability, NB7+Caspase-8, with TRAIL, run 2; at 12.5 µM (top of the series).
Experiment in test [7]: as above
To be noted: NB7 neuroblastoma +caspase-8, no TRAIL, compound-alone cytotoxicity counter-screen, luminescence viability, NB7+Caspase-8, run 1; at 12.5 µM (top of the series) unless noted.

Experiment in test [8]: as above
To be noted: NB7 neuroblastoma +caspase-8, no TRAIL, compound-alone cytotoxicity counter-screen, luminescence viability, NB7+Caspase-8, run 2; at 12.5 µM (top of the series) unless noted.

The list shows a part of the results. Calls of active or inactive are those of the source.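 The calls were made as follows, unless noted: active = substances whose mean melting-temperature shift, as a percentage of the reference inhibitor's shift, reaches about 5.3% (limit read from the data); inactive = the rest.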

Tumor necrosis factor receptor superfamily member 10B (Homo sapiens), sequence (O14763 whole entry, looked up): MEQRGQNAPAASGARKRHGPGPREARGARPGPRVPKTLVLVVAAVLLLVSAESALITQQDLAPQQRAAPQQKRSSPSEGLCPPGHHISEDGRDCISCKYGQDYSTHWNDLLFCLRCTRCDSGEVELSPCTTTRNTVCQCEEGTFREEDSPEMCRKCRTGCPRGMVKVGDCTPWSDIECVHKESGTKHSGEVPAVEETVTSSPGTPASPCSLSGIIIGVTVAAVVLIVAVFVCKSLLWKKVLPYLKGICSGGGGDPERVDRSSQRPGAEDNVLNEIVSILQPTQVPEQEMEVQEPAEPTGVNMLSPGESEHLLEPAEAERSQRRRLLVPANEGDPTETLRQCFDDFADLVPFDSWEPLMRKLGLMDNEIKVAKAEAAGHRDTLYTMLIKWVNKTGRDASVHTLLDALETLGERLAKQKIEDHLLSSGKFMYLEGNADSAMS

As for `CN(C)CCCNC(=O)c1ccc(-c2nc(-c3ccc(Cl)cc3)cs2)cc1`, in test [1], the inhibition is 28.3% (active). In addition, the activity was found to be 95.2% in test [2] and 97.6% in test [3].
Regarding `Cn1ncc2c(O/N=C(\N)c3ccc(C(F)(F)F)cc3)ncnc21`, the inhibition in test [1] is 24.2% (active). For the same molecule, the activity in test [2] and in test [3] was 98.8% each time.
As for `O=C(Nc1ccc(OCC(F)(F)C(F)F)c(C(F)(F)F)c1)c1ccc(Cl)cc1`, in test [1], the inhibition is 34% (active). Besides, the activity was found to be 87.3% in test [2] and 65.7% in test [3].
In the same order, the values of `O=C(Nc1ccc2c(c1)OCCO2)c1cccc2nc3ccccc3nc12` are 27.6% (active), 59.7% and 77.5%.
For `COC(=O)c1c(NC(=O)c2ccc(OC(C)C)cc2)sc2c1CC(C)(C)NC2(C)C`, the inhibition in test [1] was 23.6% (active). Besides, the activity came out at 43.5% in test [2] and 31.2% in test [3].
For `Cc1ccc(/C=C/C(=O)Nc2ccc([N+](=O)[O-])c(NC(=O)/C=C/c3ccc(C)o3)c2)o1`, the thermal shift relative to vanadate control in test [4] is 11% (active).
With `Cn1c(=NC(=O)CCl)sc2ccccc21`, the inhibition in test [1] was 28.7% (active). In addition, the activity is 99.5% in test [2] and 98.7% in test [3].
As to `Cc1c(Cl)cnc(NC(=O)COC(=O)c2ccc(S(=O)(=O)NCc3ccco3)cc2)c1Cl`, the thermal shift relative to vanadate control in test [4] is 10.3% (active).
The same measure, in the same setting: the value for `CS(=O)(=O)C1=NN2C(=N)/C(=C\c3ccc(OCCOc4ccccc4)cc3)C(=O)N=C2S1` was 280% (active); that for `C[N+](C)(C)CCNC(=O)c1cc[n+](Cc2ccccc2)c(/C=N/O)c1` was -22.6% (inactive).
On the same count and under the same terms, for `O=C(c1cc2c(s1)CCC2)N1CCN(c2ccccc2)CC1` the value was -14.1% (inactive); for `O=C(Cn1nnc(-c2ccc3c(c2)OCO3)n1)NCc1ccco1`, 2.67% (inactive).
`CCOC(=O)c1sc(NC(=O)c2cc(-c3ccccc3C)nc3ccccc23)c(C#N)c1C`: in test [1], the inhibition was 32.4% (active). Further, the activity in test [2] is 54.4%; in test [3], 40.4%. Moreover, the activity, % sensitization in test [5] is 16.7%; in test [6], -4.14%; in test [7], 4.11%; in test [8] it was -11.3%.
`O=C(Nc1cccc(F)c1)c1cc(-c2ccco2)nc2ccccc12`: the thermal shift relative to vanadate control in test [4] is -0.45% (inactive).
Turning to `O=C1NN(c2ccccc2)C(=O)/C1=C/c1ccc(-c2cccc(C(=O)O)c2)o1`, the thermal shift relative to vanadate control in test [4] is 14.3% (active).
Still for that read-out and setting: for `COc1cccc(NC(C)=[N+](C)CCNS(=O)(=O)c2ccc(Cl)cc2)c1` the value was -9.24% (inactive).
For `COc1cccc(N2CCN(c3ncnc4c3cnn4-c3ccc(C)cc3C)CC2)c1`, the inhibition in test [1] was 28% (active). For the same molecule, the activity in test [2] was 97.8%; in test [3], 96%.
As to `O=S(=O)(Nc1ccccc1Cl)c1cccc2nsnc12`, the thermal shift relative to vanadate control in test [4] is -16.9% (inactive).
Still for that read-out and setting: for `Cc1ccccc1NC(=O)CN1C(=O)N/C(=C\c2cccn2-c2cccc(C(=O)O)c2)C1=O` the value was 7.04% (active).
With `COc1ccccc1C(=O)Nc1nc(-c2ccc(S(=O)(=O)N3CCOCC3)cc2)cs1`, the inhibition in test [1] was 29.5% (active). The activity in test [2] worked out at 89.5%; in test [3] it was 80.6%.
For the molecule `CO/N=C(\C(=O)N[C@@H]1C(=O)N2C(C(=O)O)=C(COC(C)=O)CS[C@H]12)c1csc(N)n1` (stereo in doubt), in test [4], the thermal shift relative to vanadate control was -5.16% (inactive).
Still for that read-out and setting: for `O=C(COc1ccc(-n2cnnn2)cc1)Nc1ccccc1Cl` the value was -5.03% (inactive).
As for `Cc1cc(NC(=O)c2cncc(Br)c2)ccc1NC(=O)c1cc2ccccc2o1`, the inhibition in test [1] is 28.6% (active). Besides, the results for the activity in test [2] and in test [3] were 58.9% and 13.3%, respectively. The activity, % sensitization came out at 7.53% in test [5], 53.9% in test [6], 12.3% in test [7] and 28.1% in test [8].
In the case of `Cc1ccc(C(=O)NNC(=O)c2cc3cc4ccccc4nc3s2)cc1`, in test [4], the thermal shift relative to vanadate control was -10.9% (inactive).
Still for that read-out and setting: for `O=C(CCS(=O)(=O)c1ccc(Br)cc1)NCCc1ccc(Cl)cc1` the value was 1.56% (inactive).
Same read-out and setting: for `CNS(=O)(=O)c1cccc(C(=O)OCC(=O)N2c3ccccc3NC(=O)C2(C)C)c1` the value was 0.5% (inactive).
For `O=C(Nc1ccc(OC(F)F)cc1)Nc1cccc(C(F)(F)F)c1`, the inhibition in test [1] was 24.4% (active). The results for the activity in test [2] and in test [3] were 85.3% and 69.6%, respectively.
With `Cc1ccc(Cc2nnc(SCC(=O)Nc3ccc(C)cc3C)[nH]c2=O)cc1`, in test [4], the thermal shift relative to vanadate control is 4.55% (inactive).
For the molecule `COc1ccc(S(=O)(=O)c2c[nH]c(=S)[nH]c2=O)cc1Cl`, the thermal shift relative to vanadate control in test [4] was 13.1% (active).
On the same count and under the same terms, for `CCOC(=O)C1=C(C)c2ccccc2OC1(C)C(=O)OCC` (configuration not stated) the value was -2.89% (inactive).
On to `CCCCCc1cc(=O)oc2c(C(CCN(CC)CC)c3cc(OC)c(OC)c(OC)c3)c(OC)cc(OC)c12` (configuration not stated), for which the inhibition in test [1] is 32% (active). The results for the activity in test [2] and in test [3] were 52.9% and 54.7%, respectively. Further, the activity, % sensitization was -8.61% in test [5], 49.1% in test [6], -1% in test [7] and 3.69% in test [8].
Take `CN(c1ccccc1)S(=O)(=O)c1ccc(Cl)c(C(=O)OCC(=O)NCc2ccco2)c1`: in test [4], the thermal shift relative to vanadate control is -14.8% (inactive).
Consider `Cc1ccn2c(=O)nc(SCC(=O)NCc3ccc4c(c3)OCO4)nc2c1`, for which, in test [4], the thermal shift relative to vanadate control was -9.63% (inactive).
With `O=C(NNC(=O)c1ccc2ccccc2c1)c1ccc(Cl)cc1`, the thermal shift relative to vanadate control in test [4] is -19.4% (inactive).
As for `O=C(COC(=O)CCC(=O)c1cccs1)NCc1ccco1`, in test [4], the thermal shift relative to vanadate control was -2.74% (inactive).
With `O=c1[nH]n(-c2ccc([N+](=O)[O-])cc2)c(=O)c2ccccc12`, the thermal shift relative to vanadate control in test [4] is 2.78% (inactive).

One may read the inhibition as the change of the read-out against control, counted positive when it falls.

The record behind these values is PubChem BioAssay.
